Data: ChEMBL document CHEMBL1140057, “Design, synthesis, and evaluation of novel organophosphorus inhibitors of bacterial ureases” (J Med Chem, 2008)
pIC50, pKi: −log10 of the molar value.

Key:
[1] = Inhibition of Bacillus pasteurii CCM 2056 urease by steady state kinetic study; set-up: species or system Sporosarcina pasteurii
Outline: (§1)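 Assay at 30 °C in 3 mM phosphate pH 7.0 with 2-100 mM urea. Ammonia read by Berthelot indophenol at 650 nm. Enzyme-inhibitor preincubated 30 min before urea, or diluted 30-fold from a concentrated mix. Ki* from linear regression, triplicates.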

[2] = Inhibition of Proteus vulgaris CCM 1956 urease by steady state kinetic study; outline: as §1
Urease = Urease (Helicobacter pylori, UniProt Q0PXQ5); assay: Inhibition of Helicobacter pylori urease
[3] = Inhibition of Klebsiella aerogenes urease

Chain of Urease (Q0PXQ5 whole entry): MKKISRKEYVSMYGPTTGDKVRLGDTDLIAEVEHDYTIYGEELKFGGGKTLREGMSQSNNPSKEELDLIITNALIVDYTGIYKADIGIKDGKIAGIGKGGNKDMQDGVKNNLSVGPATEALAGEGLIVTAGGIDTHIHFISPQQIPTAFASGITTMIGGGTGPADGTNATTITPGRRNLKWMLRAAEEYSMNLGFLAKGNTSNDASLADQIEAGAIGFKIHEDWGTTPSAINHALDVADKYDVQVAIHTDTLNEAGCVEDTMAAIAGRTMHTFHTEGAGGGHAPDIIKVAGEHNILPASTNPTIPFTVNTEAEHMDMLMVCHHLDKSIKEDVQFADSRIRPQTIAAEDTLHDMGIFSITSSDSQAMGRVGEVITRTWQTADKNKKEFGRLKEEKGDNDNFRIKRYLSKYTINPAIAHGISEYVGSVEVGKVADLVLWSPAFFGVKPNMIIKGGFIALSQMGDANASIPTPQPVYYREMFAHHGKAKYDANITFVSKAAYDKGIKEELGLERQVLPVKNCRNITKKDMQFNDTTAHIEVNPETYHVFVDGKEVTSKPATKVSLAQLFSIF

| Structure (SMILES) | pIC50 [1] | pKi [1] | pIC50 [2] | pKi [2] | pIC50 (Urease) | pKi [3] |
| --- | --- | --- | --- | --- | --- | --- |
| CP(=O)(O)CNC(=O)[C@@H](N)CO | 3.82 | 4.43 | 3.47 | 4.39 |  |  |
| CP(=O)(O)CNC(=O)[C@@H](N)Cc1ccccc1 | 3.22 | 3.67 | 3.12 | 3.75 |  |  |
| CP(O)(=S)CNC(=O)OCc1ccccc1 (configuration not stated) | 3.95 | 4.76 | 3.80 | 4.85 |  |  |
| CC(C)[C@H](N)C(=O)NCP(C)(=O)O | 3.31 | 3.92 | 3.21 | 3.68 |  |  |
| CP(=O)(O)CNC(=O)[C@@H](N)COCc1ccccc1 | 4.10 | 4.60 | 3.74 | 4.49 |  |  |
| CP(=O)(O)CNC(=O)OCc1ccccc1 | 3.91 | 4.37 | 3.50 | 4.19 |  |  |
| CP(O)(=S)CNC(=O)CNC(=O)OCc1ccccc1 (configuration not stated) | 5.74 | 6.77 | 5.51 | 6.35 |  |  |
| NCC(=O)NCC(=O)NO |  |  |  |  | 6.10 |  |
| CP(=O)(O)CNC(=O)CN | 4.22 | 4.68 | 4.07 | 4.52 |  |  |
| CP(=O)(O)CNC(=O)CNC(=O)OCc1ccccc1 | 3.35 | 3.87 | 3.19 | 3.75 |  |  |
| CC(=O)NO [ACETOHYDROXAMIC ACID] |  |  |  |  |  | 5.59 |
| CP(=O)(O)CN [AMINOMETHYL(METHYL)PHOSPHINIC ACID] | 2.96 | 3.47 | 2.60 | 3.37 |  |  |
| CNCP(C)(=O)O [METHYL((METHYLAMINO)METHYL)PHOSPHINIC ACID] | 4.22 | 4.74 | 3.82 | 4.57 |  |  |
| NP(N)(=O)Oc1ccccc1 [PHENYL PHOSPHORDIAMIDATE] |  | 9.22 |  |  |  |  |
